Screens deposited in PubChem by several laboratories.
PP5 inh = PP5 phosphatase inhibitors, primary screen, biochemical, fluorescence. Serine/threonine-protein phosphatase 5 (Homo sapiens), P53041. purified PP5c, OMFP substrate fluorescence. inhibition, % at 6.7 µM. hit rate 0.18% among 320,000. AID 1987, 2009;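 active = inhibition above the campaign's mean inhibition across all tested compounds plus 3 SD, cut at about 9.5% in these data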
STEP inh = STEP phosphatase inhibitors, primary screen, biochemical, fluorescence intensity, uHTS. Tyrosine-protein phosphatase non-receptor type 5 (Homo sapiens), P54829. recombinant STEP, OMFP fluorogenic substrate. inhibition, % at 20 µM. hit rate 0.25% among 360,000. AID 588621, 2011;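 active = inhibition at 20 µM, scaled per plate between control wells, above about 37%, limit read from the data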
Target sequence (P54829 whole entry, looked up): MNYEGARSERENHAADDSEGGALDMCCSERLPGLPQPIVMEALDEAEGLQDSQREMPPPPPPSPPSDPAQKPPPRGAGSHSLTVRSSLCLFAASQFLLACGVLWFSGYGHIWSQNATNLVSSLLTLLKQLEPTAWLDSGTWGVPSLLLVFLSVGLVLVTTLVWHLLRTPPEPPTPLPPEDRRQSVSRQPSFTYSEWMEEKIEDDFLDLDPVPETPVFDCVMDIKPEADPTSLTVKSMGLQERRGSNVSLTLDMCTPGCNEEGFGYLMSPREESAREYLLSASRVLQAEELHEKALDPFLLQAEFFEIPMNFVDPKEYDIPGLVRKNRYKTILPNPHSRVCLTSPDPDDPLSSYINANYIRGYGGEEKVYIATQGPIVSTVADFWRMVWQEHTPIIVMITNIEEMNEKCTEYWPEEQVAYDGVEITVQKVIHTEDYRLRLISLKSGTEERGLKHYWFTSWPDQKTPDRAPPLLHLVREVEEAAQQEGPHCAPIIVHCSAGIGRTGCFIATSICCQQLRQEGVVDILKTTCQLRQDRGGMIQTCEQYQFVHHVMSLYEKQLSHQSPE
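Assay system: isolated STEP enzyme / Timing: 20 min at room temperature, dark / Doses: 20 µM, 1% DMSO / Technique: fluorescence intensity, excitation 480 nm, emission 540 nm / Reagent: fluorogenic phosphatase substrate OMFP at 25 µM final / Measure: percent inhibition scaled to no-enzyme and uninhibited-enzyme controls, plate-pattern corrected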
LMPTP block = LMPTP phosphatase inhibitors, primary screen, biochemical, fluorescence intensity, uHTS; Low molecular weight phosphotyrosine protein phosphatase (Homo sapiens), P24666; hit rate 0.22% among 360,000; recombinant LMPTP-A, OMFP fluorogenic substrate; inhibition, % at 20 µM;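 active = compounds that cut the enzyme signal by at least half of the control window in the single-dose screen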
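Buffer or medium: Bis-Tris pH 6.0, DTT, detergent; Assay system: LMPTP-A enzyme; Quantity: 0.625 nM enzyme; Detection: endpoint fluorescence intensity; Times: 50 min dark incubation at room temperature; Controls: substrate-only low control, DMSO enzyme-plus-substrate high control; Doses: single 20 µM dose; Read-out: percent inhibition versus substrate-only and uninhibited controls; Reagent: 400 µM OMFP.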
Scp-1 inhibitor = Scp-1 phosphatase inhibitors, primary screen, biochemical, colorimetric, uHTS. Carboxy-terminal domain RNA polymerase II polypeptide A small phosphatase 1 (Homo …. Recombinant Scp1, phosphopeptide, malachite green phosphate absorbance. inhibition, % at 20 µM. hit rate 0.88% among 340,000;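 active = inhibition above about 50% at 20 µM, limit read from the data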
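Assay system: SCP-1 catalytic fragment, aa 76-261 | Buffer or medium: Tris acetate buffer pH 5.5 with MgCl2 and Tween-20 | Compound: One concentration, 20 µM, with 1.0% DMSO | Also added: Phospho 17-mer peptide substrate | Signal: Absorbance at 630 nm | Incubation: 45 min enzyme reaction at room temperature | Measure: % inhibition of SCP-1 phosphate liberation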
PP1 inh = PP1-alpha phosphatase inhibitors, primary screen, counter-screen for PP5 inhibitor project, biochemical, fluorescence, OMFP substrate, single point. purified PP1alpha. Serine/threonine-protein phosphatase PP1-alpha catalytic subunit (Homo sapiens), P62136. inhibition, % at 6.7 µM. hit rate 0.9% among 320,000;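 active = inhibition above the mean inhibition of all tested compounds plus 3 SD, computed separately for each screening campaign, cut at about 15% in these data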
PP5 inh confirm = PP5 phosphatase inhibitors, confirmation, biochemical, fluorescence, human | shares compounds with PP5 inh | Purified PP5, fluorogenic phosphatase substrate | inhibition, % at 6.7 µM | hit rate 22% among 460; in the data active = inhibition above about 9.5%
PP1 inh counter = PP1 phosphatase inhibitors, counter-screen for PP5 inhibitor project, biochemical, fluorescence, triplicate. shares compounds with PP5 inh. AID 2355, 2010. PP1 enzyme, fluorescent phosphatase substrate. hit rate 4% among 460. inhibition, % at 6.7 µM; in the data active = inhibition above about 16%
Of the large screens only hits and unclear results are named; the others gave an inactive call (follow-up assays come after a bar, where shown). Hits are enriched below; roughly 1.9% of the tested compounds scored in any of these assays.

COC(=O)CCN(c1ccccc1)S(=O)(=O)c1cc(-c2cc(C)no2)ccc1C	none
OCC[C@H]1C[C@@H](O)[C@H](O)[C@]2(CCCO2)O1	none
COc1ccc(/C=C(\NC(=O)c2ccc(C)cc2)C(=O)NCCCN2CCOCC2)cc1OC	none
CCC(=O)Nc1cccc(-n2nnnc2SCC(=O)c2ccc(C)c(C)c2)c1	PP5 inh 13 | PP5 inh confirm inactive | PP1 inh counter inactive
COc1ccc(C2N(S(=O)(=O)c3ccccc3)CCN2S(=O)(=O)c2ccc(C)cc2)cc1 (stereo not drawn)	PP5 inh 10 | PP5 inh confirm inactive | PP1 inh counter inactive
CC(Sc1ncnc2sccc12)C(=O)Nc1ccc(C(N)=O)cc1 (stereo not drawn)	none
O=C(NC1CCCCC1)N1CCC(n2c(=O)[nH]c3ccccc32)CC1	PP5 inh 19 | PP5 inh confirm inactive | PP1 inh counter inactive
CCCn1c(N)c(N(CCOC)C(=O)c2cc(-c3ccco3)nc3ccccc23)c(=O)[nH]c1=O	none
COCCN(C(=O)C1CC(=O)N(Cc2ccc(C)cc2)C1)c1c(N)n(CC(C)C)c(=O)[nH]c1=O (stereo not drawn)	none
COc1ccc(C(=O)NC2CCN(CC(=O)NCc3cccc(OC)c3)CC2)cc1	PP5 inh 12 | PP5 inh confirm inactive | PP1 inh counter inactive
CC(C)NC(=O)c1ccccc1NC(=O)CCc1ccccc1	PP5 inh 10 | PP5 inh confirm inactive | PP1 inh counter inactive
CC1CCN(C(=O)COC(=O)/C=C/c2ccc(Br)o2)CC1	none
Cc1ccc(OC(F)F)c(NC(=O)Nc2cccc(C(F)(F)F)c2)c1	PP5 inh 13 | PP5 inh confirm inactive | PP1 inh counter inactive
CCOc1ccc(NC(=O)N2CCC(C(N)=O)(N3CCCCC3)CC2)cc1	PP5 inh 11 | PP5 inh confirm inactive | PP1 inh counter inactive
O=C1CC(N2CCN(c3ccc(Cl)cc3)CC2)C(=O)N1c1ccccc1 (stereo not drawn)	PP5 inh 10 | PP5 inh confirm inactive | PP1 inh counter inactive
CCCCNS(=O)(=O)c1cc2c3c(c1)CCN3C(=O)CC2	none
O=C(O)C(Cc1ccc(O)cc1)N1C(=O)c2ccccc2C1=O (stereo not drawn)	none
CC(C)C(=O)Nc1nnc(SCC(=O)Nc2ccc3c(c2)OCCO3)s1	PP5 inh 13 | PP5 inh confirm inactive | PP1 inh counter inactive
COc1ccc(-c2cn(-c3ccc(Cl)cc3)c3[n+]2CCCCC3)cc1	PP5 inh 19 | PP5 inh confirm inactive | PP1 inh counter inactive
CCOC(=O)N1CCC2(CC1)NCCc1c2[nH]c2ccccc12	PP5 inh 12 | PP5 inh confirm inactive | PP1 inh counter inactive
CCOc1ccc(N(CC(=O)Nc2c(C)cccc2C)S(=O)(=O)c2c(C)[nH]c(=O)[nH]c2=O)cc1	PP5 inh 12 | PP5 inh confirm inactive | PP1 inh counter inactive
CC1=C(C)C(=O)C(N2CCOCC2)=CC1=O	none (no result: PP5 inh, PP1 inh)
O=C(COCC(=O)Nc1cccc(C(F)(F)F)c1)Nc1cccc(C(F)(F)F)c1	PP5 inh 10 | PP5 inh confirm 10 | PP1 inh counter inactive
C=C(C)CSC1=C(C#N)C(c2ccsc2)CC(=O)N1 (stereo not drawn)	PP5 inh 11 | PP5 inh confirm inactive | PP1 inh counter inactive
CCNC(=S)NS(=O)(=O)c1ccc(CC)cc1	PP5 inh 10.0 | PP5 inh confirm inactive | PP1 inh counter inactive
CCOCC(=O)N1CCN(c2ccc([N+](=O)[O-])cc2)CC1	none
CCOC(=O)CCC(=O)N1CCOCCOCCN(C(=O)CCC(=O)OCC)CCOCC1	none
COCCOC(=O)c1c(C)oc2ccc(OC(=O)c3cccs3)cc12	PP5 inh 10 | PP5 inh confirm inactive | PP1 inh counter inactive
CCOC1=C2[C@@H](CN(S(=O)(=O)c3ccccc3C)[C@H]2c2ccc(Cl)cc2)[C@H]2C(=O)N(C3CCCCC3)C(=O)[C@H]2C1	none (no result: PP5 inh, STEP inh, Scp-1 inhibitor, PP1 inh)
